Test [1] addresses T1, LSM12 (like-Sm protein 12) (Homo sapiens, UniProt Q3MHD2). The experiment in a line: biolayer interferometry, biotinylated protein on streptavidin sensor. The format is binding. The procedure, abridged: (§1)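 Recombinant human protein, expressed in E. coli BL21 Star (DE3) as an N-terminal 6xHis-GST-TEV fusion, was biotinylated (NHS-LC-biotin) and moved into 110 mM KCl, 10 mM NaCl, 20 mM Hepes pH 7.2 with 1% BSA. SAX sensors were equilibrated 30 s, loaded with 70 nM bait for 15 s, and re-equilibrated 60 s. They were exposed to NAADP (1:2 serial dilutions, 500 to 15.6 nM), then dissociated 210 to 300 s.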

Test [2] addresses T2, JPT2 (Jupiter microtubule-associated homolog 2) (Homo sapiens, UniProt Q9H910).
T2 sequence (Q9H910 1-190): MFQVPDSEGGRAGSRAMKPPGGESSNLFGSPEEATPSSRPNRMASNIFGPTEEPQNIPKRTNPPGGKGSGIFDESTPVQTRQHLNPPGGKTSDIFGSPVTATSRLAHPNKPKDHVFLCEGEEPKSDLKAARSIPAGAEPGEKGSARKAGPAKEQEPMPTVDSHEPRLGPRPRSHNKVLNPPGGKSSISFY
Described as above. It is filed as binding. The procedure, abridged:
as §1

For test [3], the target named is T1, LSM12 (like-Sm protein 12). The experiment in a line: […]-NAADP displacement, PVDF filter binding.
Test [4] has as its target T2, JPT2 (Jupiter microtubule-associated homolog 2). The experiment in a line: […]-NAADP displacement, PVDF filter binding.

T1 sequence (Q3MHD2 whole entry, the tested form may be a part): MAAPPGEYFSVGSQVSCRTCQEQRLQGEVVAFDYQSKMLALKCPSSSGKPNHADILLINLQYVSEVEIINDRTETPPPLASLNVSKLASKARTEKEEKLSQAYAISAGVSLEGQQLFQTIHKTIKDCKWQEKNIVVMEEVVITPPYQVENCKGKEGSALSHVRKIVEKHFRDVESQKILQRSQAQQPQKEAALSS

For `Nc1ncnc2c1ncn2[C@@H]1O[C@H](COP(=O)(O)OP(=O)(O)OC[C@H]2O[C@@H]([n+]3cccc(C(=O)O)c3)[C@H](O)[C@@H]2O)[C@@H](O)[C@H]1OP(=O)(O)O` [NAADP], the figures for the Kd in test [1] and in test [2] were 2.03 ± 0.41 nM and 5.71 ± 1.8 nM, respectively. Besides, the values for the half-maximal inhibitory concentration (IC50) in test [3] and in test [4] were 0.703 ± 0.1 nM and 1.09 ± 0.1 nM, respectively.
The matching figures for `NC(=O)c1ccc[n+]([C@@H]2O[C@H](COP(=O)(O)OP(=O)(O)OC[C@H]3O[C@@H](n4cnc5c(N)ncnc54)[C@H](OP(=O)(O)O)[C@@H]3O)[C@@H](O)[C@H]2O)c1` [NADP]: 126 ± 35.6 nM, 52.9 ± 8.6 nM, 40.3 ± 25 nM and 15.9 ± 4 nM.

(Values after publication PMC10639087 (Science signaling, 2023).)
